# Results: ChEMBL document CHEMBL4818983, “Structure-activity relationship and hypoglycemic activity of tricyclic matrines with advantage of treating diabetic nephropathy” (Eur J Med Chem, 2020)
# Active and inactive are the calls of the source. The calls are words filed in the database; no cut-off is given here.
# Tests used:
# HepG2 [1] = assay: Cytotoxicity against human HepG2 cells upto 160 uM after 24 hrs by MTT assay; type: cell-based; details: hepg2, 24 h
# Procedure, shortened: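 HepG2 cells exposed to compound; cell growth measured; CC50 derived from the concentration–growth relationship.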
# Mus musculus [2] = assay: Antidiabetic activity in KK-Ay mouse assessed as effect on Triglycerides level at 100 mg/kg, […] by ELISA (reference value: 4.01 +/- 1.83 mM); type: functional
# Mus musculus [3] = assay: Antidiabetic activity in KK-Ay mouse assessed as effect on insulin level at 100 mg/kg, […] by ELISA (reference value: 226 +/- 15.5 mU/l); type: functional
# Mus musculus [4] = assay: Anti-diabetic activity in high fat diet-fed KK-Ay mouse model of obesity and diabetes assessed as improved pathological changes in pancreas at 50 to 100 mg/kg, po by hematoxylin and eosin staining based histopathological analysis; type: functional, organism-based; details: dose 50-100 mg/kg
# Procedure, shortened: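 Mice sacrificed at study end, with KK-Ay given 50 or 100 mg/kg compound or 5 mg/kg rosiglitazone orally and C57BL/6J as normal controls. Kidney and pancreas sections H&E stained, imaged at 200×, pathological changes scored. Mean ± SD of 8-9 mice per group.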
# Mus musculus [5] = assay: Antidiabetic activity in KK-Ay mouse assessed as effect on BUN level at 50 mg/kg, po for 24 hrs by ELISA (reference value: 12.8 +/- 2.97 mM); type: functional
# [6] = Acute toxicity in Kunming mouse assessed as effect on blood GPT level at 250 to 1000 mg/kg, po administered as single dose measured for 7 days; type: organism-based; details: in vivo, 168 h, dose 250-1000 mg/kg, time 7 day
# Procedure, shortened: (§1)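 Kunming mice each received one oral dose at 250, 500, 750 or 1000 mg·kg^-1 and were closely monitored for 7 days. At the end, blood was sampled and GOT, GPT, BUN and CRE were measured […] as liver and kidney function markers.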
# HepG2 [7] = assay: Induction of glycolysis in human HepG2 cells assessed as reduction in cellular ATP production at 10 to 40 uM measured after 24 hrs; type: functional, cell-based; details: dose 10-40 µM
# Procedure, shortened: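 HepG2 cells treated 24 h at the indicated concentrations; RGZ as reference. Supernatants used for glucose consumption and lactate release; lysed cells used for ATP, normalized to protein content. Mean ± SD of 3 or 4 separate experiments; compared with DMSO.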
# [8] = Effect on high fat diet-fed KK-Ay mouse model of obesity and diabetes assessed as total body weight gain at 50 mg/kg, po (reference value: 43.5 +/- 5.24 g); type: ADME, organism-based; details: in vivo
# Procedure, shortened: (§2)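 KK-Ay mice on lipogenic diet, with C57BL/6J mice as normal controls, dosed orally at 50 or 100 mg/kg (test) or 5 mg/kg (RGZ). Food intake (g/day), water intake (mL/day) and body weight recorded before and after treatment; body weight gain calculated. Mean±SD, 8-9 mice per group.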
# Mus musculus [9] = assay: Antidiabetic activity in KK-Ay mouse assessed as effect on BUN level at 100 mg/kg, po for 24 hrs by ELISA (reference value: 12.8 +/- 2.97 mM); type: functional
# [10] = Effect on high fat diet-fed KK-Ay mouse model of obesity and diabetes assessed as water intake at 50 mg/kg, po (reference value: 21.2 +/- 4.17 ml/day); type: ADME, organism-based; details: in vivo; procedure, shortened: as §2
# Mus musculus [11] = assay: Antidiabetic activity in KK-Ay mouse assessed as effect on cholesterol level at 100 mg/kg, po for 24 hrs by ELISA (reference value: 7.38 +/- 1.03 mM); type: functional
# Mus musculus [12] = species: Mus musculus; assay: Anti-diabetic activity in high fat diet-fed C57BL/6J mouse model of obesity and diabetes assessed as decrease in microalbumin level in urine measured after 24 hrs; type: functional, organism-based
# Procedure, shortened: (§3)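 Before study end, 24-h urine collected from C57BL/6J controls and KK-Ay mice (untreated, oral 50 or 100 mg/kg compound, or 5 mg/kg rosiglitazone). Volume, glucose, total protein and microalbumin measured by kits. Mean ± SD, 8-9 mice per group, vs C57BL/6J or untreated KK-Ay.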
# Mus musculus [13] = assay: Antidiabetic activity in KK-Ay mouse assessed as reduction in fasting blood glucose level at 100 mg/kg, po for 50 days by glucose oxidase method (reference value: 13.3 +/- 2.85 mM); type: functional; details: time 50 day
# Procedure, shortened: (§4)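 Lipogenic-diet KK-Ay mice given 50 or 100 mg/kg compound or 5 mg/kg rosiglitazone orally for 50 days, C57BL/6J as normal controls. Fasting blood glucose, glycosylated haemoglobin, AGE, insulin, HOMA-IR, cholesterol, LDL-c, TG, serum creatinine and BUN determined. Mean ± SD, 8-9 mice per group.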
# L6 = assay: Increase in glucose consumption in rat L6 cells after 24 hrs by glucose oxidase assay; type: functional, cell-based
# Procedure, shortened: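 L6 myotubes treated with DMSO, compound or RGZ (20 μM) at the indicated concentrations for 24 h. Culture supernatants assayed for glucose consumption and lactate release; lysed cells assayed for ATP, normalized to protein. Mean ± SD of 3 independent experiments vs DMSO.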
# Mus musculus [14] = assay: Antidiabetic activity in KK-Ay mouse assessed as effect on LDL level at 100 mg/kg, po […] by ELISA (reference value: 1.11 +/- 0.24 mM); type: functional
# Mus musculus [15] = species: Mus musculus; assay: Anti-diabetic activity in high fat diet-fed C57BL/6J mouse model of obesity and diabetes assessed as […] in total protein level in urine measured after 24 hrs; type: functional, organism-based; procedure, shortened: as §3
# Mus musculus [16] = assay: Anti-diabetic activity in high fat diet-fed KK-Ay mouse model of obesity and diabetes assessed as reduction in urine glucose level at 50 to 100 mg/kg, po measured after 24 hrs; details: dose 50-100 mg/kg
# Mus musculus [17] = assay: Anti-diabetic activity in high fat diet-fed KK-Ay mouse model of obesity and diabetes assessed as reduction in microalbumin level in urine at 50 to 100 mg/kg, po measured after 24 hrs; type: functional, organism-based; details: dose 50-100 mg/kg; procedure, shortened: as §3
# [18] = Acute toxicity in Kunming mouse assessed as effect on blood BUN level at 250 to 1000 mg/kg, po administered as single dose measured for 7 days; type: organism-based; details: in vivo, 168 h, dose 250-1000 mg/kg, time 7 day; procedure, shortened: as §1
# Mus musculus [19] = assay: Antidiabetic activity in KK-Ay mouse assessed as effect on LDL level at 50 mg/kg, po for 24 hrs by ELISA (reference value: 1.11 +/- 0.24 mM); type: functional
# [20] = Effect on high fat diet-fed KK-Ay mouse model of obesity and diabetes assessed as total body weight gain at 100 mg/kg, po (reference value: 43.5 +/- 5.24 g); type: ADME, organism-based; details: in vivo; procedure, shortened: as §2
# Mus musculus [21] = assay: Antidiabetic activity in KK-Ay mouse assessed as effect on glycosylated haemoglobin level at 50 mg/kg, po for 50 days by glucose oxidase method (reference value: 8.74 +/- 1.08%); type: functional; details: time 50 day; procedure, shortened: as §4
# [22] = Effect on high fat diet-fed po dosed C57BL/6J mouse model of obesity and diabetes assessed as total body weight gain; type: organism-based; details: in vivo
# Mus musculus [23] = assay: Antidiabetic activity in KK-Ay mouse assessed as effect on AGE level at 50 mg/kg, po for 24 hrs by ELISA (Rvb 2.85 +/- 0.92 ug/ml); type: functional
# HepG2 [24] = assay: Increase in glucose consumption in human HepG2 cells assessed as Gx/GDMSO ratio at 25 uM by glucose oxidase assay; type: functional
# Procedure, shortened: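 HepG2 glucose consumption screen. Test compounds at 25 μM, metformin at 5 mM. Activity expressed as ratio of glucose consumption to DMSO-treated cells (Gx/G_DMSO).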
smiles,measurement,setting,value
CCCC[C@@H]1[C@H]2CCCN3CCC[C@@H](CN1S(=O)(=O)c1ccc(C(F)(F)F)cc1)[C@@H]23,Activity,HepG2 [1],Non-Toxic
same,Activity,Mus musculus [2],2.39 mM
same,Activity,Mus musculus [3],128 mU/L
same,Activity,Mus musculus [4],Active
same,Activity,Mus musculus [5],12.7 mM
same,Activity,[6],Non-Toxic
same,Activity,HepG2 [7],Dose-Dependent Effect
same,Activity,[8],3.52 g
same,Activity,Mus musculus [9],12.4 mM
same,Activity,[10],13.8 mL/day
same,Activity,Mus musculus [11],5.55 mM
same,Activity,Mus musculus [12],inactive
same,Activity,Mus musculus [13],8.18 mM
same,Activity,L6,Dose-Dependent Effect
same,Activity,Mus musculus [14],0.82 mM
same,Activity,Mus musculus [15],inactive
same,Activity,Mus musculus [16],Active
same,Activity,Mus musculus [17],Active
same,Activity,[18],Non-Toxic
same,Activity,Mus musculus [19],1.06 mM
same,Activity,[20],2.53 g
same,Activity,Mus musculus [21],7.07%
same,Activity,[22],3.42 g
same,Activity,Mus musculus [23],1.59 µg/mL
same,Ratio,HepG2 [24],1.49
